Bioassay records from PubChem.
Shown are actives, neighbours in structure and some others; about 1.9% of the full set was active somewhere.
ADAM10 inh: human ADAM10 inhibitors, primary screen, biochemical, QFRET, HTS. Disintegrin and metalloproteinase domain-containing protein 10 (Homo sapiens), O14672. recombinant ADAM10, EDANS/DABCYL FRET peptide cleavage, 3 h. inhibition, % at 7 µM. 370,000 compounds, 0.62% hits;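 active means inhibition above a per-campaign cutoff equal to the mean of compounds falling between control-based bounds plus 3 SD, cut at about 20% in these data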;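 further: 0% = DMSO wells while the 100% control is not disclosed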
FAS-TE inh: FAS thioesterase domain inhibitors, primary screen, biochemical, fluorescence intensity, uHTS | recombinant FAS-TE, OMFH fluorogenic substrate, fluorescence endpoint | inhibition, % at 15 µM | 360,000 compounds, 0.67% hits;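 active means compounds whose normalised, plate-corrected inhibition of enzyme fluorescence in the single-dose primary screen is 50% or more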;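 further: 0% = DMSO with enzyme and 100% = substrate without enzyme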
SENP1 inh: human SENP1 catalytic domain inhibitors, primary screen, biochemical, FRET, uHTS | recombinant SENP1 catalytic domain, CyPet-SUMO1-YPet FRET cleavage | Sentrin-specific protease 1 (Homo sapiens), Q9P0U3 | AID 624204, 2012 | 360,000 compounds, 0.21% hits | inhibition, % at 10 µM;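 active means inhibition at least 30% at 10 µM, raw YFP signal under a set limit, fluorescence ratio 0.5 to 1.5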;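 further: 0% = enzyme with DMSO and 100% = no enzyme wells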
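Test system: hSENP1 catalytic domain, recombinant; Amount: 20 pM final SENP1 enzyme; Medium: Tris pH 8 buffer plus EDTA, NaCl, BME, BSA, NP40, catalase; Schedule: 50 min enzyme reaction, room temperature, light-protected; Technique: FRET fluorescence in CFP and YFP emission channels; Controls: no-enzyme wells low, DMSO-plus-enzyme wells high control.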
ADAM17 inh: ADAM17 inhibitors, primary screen, biochemical, QFRET; Disintegrin and metalloproteinase domain-containing protein 17 (Homo sapiens), P78536; recombinant ADAM17, EDANS/DABCYL FRET peptide cleavage; inhibition, % at 6.95 µM; 370,000 compounds, 0.83% hits; AID 720648, 2013;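 active means inhibition above the mean of compounds lying between control limits plus 3 SD, set per campaign, cut at about 8.5% in these data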;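 further: 0% = DMSO-only wells as the low control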
Target sequence (P78536 215-824 limits assumed): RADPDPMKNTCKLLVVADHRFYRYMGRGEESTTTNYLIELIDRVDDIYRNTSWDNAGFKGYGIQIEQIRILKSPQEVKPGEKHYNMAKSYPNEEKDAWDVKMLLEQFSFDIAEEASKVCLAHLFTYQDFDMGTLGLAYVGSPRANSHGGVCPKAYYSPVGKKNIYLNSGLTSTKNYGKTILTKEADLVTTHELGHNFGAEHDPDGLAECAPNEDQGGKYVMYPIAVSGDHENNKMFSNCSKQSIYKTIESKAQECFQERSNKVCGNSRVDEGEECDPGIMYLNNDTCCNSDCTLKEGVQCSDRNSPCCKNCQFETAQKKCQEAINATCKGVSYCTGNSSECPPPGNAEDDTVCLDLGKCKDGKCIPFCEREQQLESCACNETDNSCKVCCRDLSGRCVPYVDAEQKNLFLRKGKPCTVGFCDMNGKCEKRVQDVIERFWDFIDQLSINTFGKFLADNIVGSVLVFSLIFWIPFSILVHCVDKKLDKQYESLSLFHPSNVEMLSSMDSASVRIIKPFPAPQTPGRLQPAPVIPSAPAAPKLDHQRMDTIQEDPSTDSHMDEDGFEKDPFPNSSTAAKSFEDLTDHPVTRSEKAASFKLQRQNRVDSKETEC
FAS-TE conf: FAS thioesterase domain inhibitors, confirmation, biochemical, fluorescence intensity, single concentration. shares compounds with FAS-TE inh. 2,300 compounds, 45% hits. recombinant FAS-TE, OMFH fluorogenic substrate. AID 624325, 2012. inhibition, % at 15 µM;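 active means compounds inhibiting the enzyme by at least 50% at 15 µM in any one of the replicates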;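 further: 0% = enzyme with DMSO only and 100% = wells lacking enzyme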
ADAM10 confirm: human ADAM10 inhibitors, confirmation, biochemical, QFRET, triplicate; inhibition, % at 6.95 µM; 2,100 compounds, 1% hits; ADAM10 QFRET peptide cleavage, EDANS fluorescence; AID 743208, 2013; shares compounds with ADAM10 inh;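 active means inhibition above about 20% chosen separately for each screening run, limit read from the data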;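 further: 0% = DMSO wells and 100% = marimastat wells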
ADAM17 ctr: ADAM17 inhibitors, counter-screen for ADAM10 exosite inhibitor project, biochemical, QFRET, high throughput. inhibition, % at 6.95 µM. 2,100 compounds, 0.5% hits. shares compounds with ADAM10 inh. ADAM17 QFRET peptide cleavage, EDANS fluorescence;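 active means mean triplicate inhibition above the solvent-only control wells' mean plus 3 SD, cut at about 12% in these data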;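 further: 0% = DMSO wells and 100% = marimastat wells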
ADAM10 counter: ADAM10 inhibitors, counter-screen for ADAM17 exosite inhibitor project, biochemical, FRET, human ADAM10 | shares compounds with ADAM17 inh | recombinant ADAM10, EDANS/DABCYL FRET peptide cleavage, 3 h | inhibition, % at 6.95 µM | 2,900 compounds, 47% hits | AID 743256, 2014;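 active means mean inhibition over the triplicate runs exceeds the activity threshold set in the earlier primary screen, cut at about 20% in these data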;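 further: 0% = DMSO wells and 100% = marimastat wells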
ADAM17 confirm: ADAM17 inhibitors, hit retest, confirmation, biochemical, QFRET peptide cleavage; shares compounds with ADAM17 inh; recombinant ADAM17, EDANS/DABCYL QFRET peptide cleavage; inhibition, % at 6.95 µM; 2,900 compounds, 65% hits; AID 743257, 2014;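 active means mean inhibition across replicates above the hit cutoff set in the primary screen, cut at about 8.5% in these data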;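 further: 0% = DMSO wells and 100% = marimastat wells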
The depositor's hits bear a star; · = not tested or not shown.

SMILES | ADAM10 inh | FAS-TE inh | SENP1 inh | ADAM17 inh | FAS-TE conf | ADAM10 confirm | ADAM17 ctr | ADAM10 counter | ADAM17 confirm
C/C(=C\c1ccc(C(=O)O)cc1)c1ccc2c(c1)C(C)(C)CCC2(C)C | 6 | 73* | 2 | 9.0* | 34 | · | · | 6 | 5
O=C(CN1c2ccccc2Sc2ccccc21)N/N=C/c1ccc([N+](=O)[O-])cc1 | 15 | 69* | 1 | 13* | 16 | · | · | 29* | 17*
O=C(N/N=C/c1ccc(Br)o1)/C(=C/c1ccc([N+](=O)[O-])cc1)NC(=O)c1ccccc1 | 31* | 58* | 5 | 13* | 32* | 2 | 1 | 32* | 17*
C[C@H](CO)N1C[C@H](C)[C@@H](CN(C)S(=O)(=O)c2cccs2)Oc2ccc(NC(=O)Nc3ccccc3)cc2C1=O | 13 | 2 | 0 | 4 | · | · | · | · | ·
O=C(Nc1ccc2c(c1)OCCO2)C(c1ccnc2ccccc12)N1CCN(c2ccc(C(F)(F)F)cn2)CC1 (configuration not stated) | 16 | 92* | 0 | 11* | 33 | · | · | 54* | 25*
O=S(=O)(Nc1ccc(-c2csc(-c3ccccc3)n2)cc1)c1ccc(F)cc1 | 16 | 58* | 0 | 11* | 1 | · | · | 20* | 19*
C[C@@H]1CCCCO[C@H](CN(C)S(=O)(=O)c2ccc(F)cc2)[C@@H](C)CN([C@H](C)CO)C(=O)c2cc(NC(=O)Nc3ccc(C(F)(F)F)cc3)ccc2O1 | 27* | 74* | -1 | 8.7* | 8 | 16 | 4 | 45* | 24*
COc1cc(NC(=O)C2CCN(c3nnc(-n4cccc4)s3)CC2)cc(OC)c1 | 4 | · | · | 2 | · | · | · | · | ·
Cc1ccccc1-n1c(SCC(=O)N/N=C/c2c(C)nn(-c3ccccc3)c2C)nc2ccccc2c1=O | 21* | 59* | 1 | 11* | 16 | 7 | 2 | 33* | 16*
CC(=O)N1CCN(C(=O)CCn2nnc3ccccc32)CC1 | 2 | · | · | 0 | · | · | · | · | ·
Cc1cc(C)cc(NC(=O)NCc2c(-c3ccccc3)noc2C)c1 | 8 | 2 | 2 | 2 | · | · | · | · | ·
COc1ccc(-c2nn(-c3ccccc3)cc2/C=N/NC(=O)c2cccc(S(=O)(=O)Nc3ccccc3Cl)c2)cc1 | -36 | 59* | 0 | 9.2* | 16 | · | · | -218 | -31
O=C(CCSc1ccccc1Cl)Nc1cccc([N+](=O)[O-])c1 | 29* | 52* | 1 | 12* | 18 | 2 | 0 | 24* | 12*
O=C1OCCN1C(=O)[C@H]1[C@H](c2ccc([N+](=O)[O-])cc2)C(c2ccc(F)cc2)=NN1c1ccccc1 | 21* | 84* | 2 | 9.0* | 41 | 4 | 3 | 36* | 17*
CCOC(=O)Cc1nc(N2CCN(C(=O)C3CCCO3)CC2)c2c(C)c(C(=O)OCC)sc2n1 (configuration not stated) | -12 | · | · | -1 | · | · | · | · | ·
Cc1c([N+](=O)[O-])cnc(Sc2ccccc2)c1[N+](=O)[O-] | 4 | 60* | 3 | 10* | 9 | · | · | 5 | 3
NC(=O)[C@H]1CC2(CC(c3cccc(NC(=O)COc4ccc(Cl)cc4)c3)=NO2)CN1C(=O)CC(c1ccccc1)c1ccccc1 (some centres not stated) | 35* | 64* | 0 | 18* | 29 | · | · | 37* | 21*
O=C(Cc1c[nH]c2ccccc12)Nc1ccc(Nc2cccnc2)c(-c2cc(F)cc(F)c2)c1 | -20 | · | · | -9 | · | · | · | · | ·
COc1ccc(NC(=O)c2cccc(Oc3ccc([N+](=O)[O-])cc3Cl)c2)cc1 | 22* | 52* | 1 | 10* | 9 | 8 | 3 | 30* | 18*
COc1ccc(S(=O)(=O)N(C)C[C@@H]2OCCCC[C@H](C)Oc3ccc(NC(=O)Nc4ccc(C(F)(F)F)cc4)cc3C(=O)N([C@H](C)CO)C[C@H]2C)cc1 | 34* | 85* | 1 | 13* | 16 | 14 | 5 | 46* | 24*
Nc1cc(-c2ccc(Cl)cc2)nn1S(=O)(=O)c1cccc2nsnc12 | 1 | 16 | 2 | 6 | · | · | · | · | ·
Cc1ccc(Nc2c(-c3ccc(C)o3)nc3ncccn23)cc1 | -7 | 1 | 50 | -5 | · | · | · | · | ·
O=C(NC(=S)Nc1ccc2c(c1)OCCO2)c1cccc2ccccc12 | 19 | 56* | 1 | 11* | 24 | · | · | 18 | 11*
Cc1ccc(Cn2c(C(CO)Nc3nc(-c4ccc(F)cc4)cs3)nc3ccccc32)cc1 (configuration not stated) | 0 | 33 | -3 | 1 | · | · | · | · | ·
C#CCN(C[C@H]1[C@H](OC(=O)NCc2ccccc2F)[C@H](OC(=O)NCc2ccccc2F)C[C@H]2C(=O)N(c3ccccc3)C(=O)[C@@H]12)S(=O)(=O)c1ccc(C)cc1 | 29* | 54* | 1 | 9.0* | 11 | 7 | 2 | 9 | 5
COc1ccc(CCNC(=O)c2cc([N+](=O)[O-])ccc2N2CCOCC2)cc1 | 8 | 25 | 1 | 4 | · | · | · | · | ·
